Insulin prom act: TRM-6 insulin promoter activation. TRM-6 cells (human fetal islet line), insulin promoter eGFP reporter, imaging; plate-scaled: unstimulated 0, stimulated control 100. activation, % at 2 µM. 130,000 compounds, 0.81% hits;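 active means activation at 2 µM above a set limit, confirmed on inspection of the cell images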;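 further: share of cells whose green reporter signal exceeds an intensity cutoff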
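Assay system: TRM-6 human fetal islet cells, insulin promoter–eGFP reporter; Also added: 0.75 µM tamoxifen as reporter inducer; Schedule: 15 h tamoxifen pre-treatment, 48 h compound treatment at 37 °C; Signal: fixed-cell fluorescence microscopy, eGFP plus Hoechst; Read-out: percent activation from GFP-positive cell fraction; Control set: stimulated and unstimulated wells.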
Starred values were filed as active, the others as inactive; [ ] = remark or other dose. Only a selection was taken, and hits are over-represented in it overall.

SMILES | Insulin prom act
Cc1ccccc1N1C(=O)CC1(C#N)c1ccc(OCc2ccccc2)cc1 (stereo not given) | 10
CC(C)(C)C(=O)CC(=O)Nc1ccc(Cl)c(N)c1 | 0
COc1ccc(NC(=O)C(=O)N2N=C(C(C)C)CC2(O)C(F)(F)F)cc1 (stereo not given) | -7
CCOc1ccccc1NC(=S)N1CCN(c2nc(-c3ccc(F)cc3)cs2)CC1 | 5
C/C=C/C(=O)N1c2ccccc2C(C)=CC1(C)C | 0
COc1ccc(C(C)C)cc1S(=O)(=O)n1ccnc1C | 7
Cc1ccc(C(=O)NCCSC(C)(C)C)cc1[N+](=O)[O-] | -8
CCn1c(Cc2ccc(OC)cc2)nnc1SCC(=O)Nc1cccc(C(=O)OC)c1 | 443*
COc1ccc(NS(=O)(=O)c2ccc(NC(=O)c3cnn4c(C(F)F)cc(-c5ccc(C)cc5)nc34)cc2)cc1 | 3
COc1ccc(N2CCN(Cc3nc4ccccc4c(=O)[nH]3)CC2)cc1 | 579*
CN(C)S(=O)(=O)c1ccc(NC(=O)COC(=O)C2COc3ccccc3O2)cc1 (stereo not given) | -5
O=c1[nH]c2cc3c(cc2cc1CN(CCCO)Cc1nnnn1Cc1ccc(F)cc1)OCO3 | 0
NS(=O)(=O)c1cccn1-c1ncc(C(F)(F)F)cc1Cl | -7
COc1ccc(NC(=O)/C=C/c2ccc(F)cc2)cn1 | 7
CCC(CC)c1nnc(NC(=O)CS(=O)(=O)Cc2ccccc2)s1 | -43
O=C(Nc1ccccc1C(=O)NCc1ccco1)NC1CCCCC1 | -10
Cc1nnc2c(Oc3ccccc3)nc3ccccc3n12 | 131*
Cc1ccnc(NCn2nnc3ccccc32)c1 | 7
CCC(CC)C(=O)N1CCN(Cc2nc3ccccc3c(=O)[nH]2)CC1 | -10
Cc1sc2ccccc2[n+]1CCC(C)S(=O)(=O)[O-] (stereo not given) | 9
CSc1ccc(CN(C)CC(=O)Nc2c(F)cccc2F)cc1 | -8
Cn1c(SCC(=O)NCc2ccco2)nnc1-c1ccc(S(=O)(=O)N2CCOCC2)cc1 | -6
COc1ccc(N2CCN(C(CNC(=O)OCc3ccccc3)c3ccco3)CC2)cc1 (stereo not given) | -5
NC(=O)CSCc1nc2ccccc2s1 | 9
CSCc1ccc(C(=O)Nc2cccc(C)c2C)cc1 | 3
SMILES | Insulin prom act
CN(C)S(=O)(=O)c1ccc(NC(=O)CN2CCCc3ccccc32)cc1 | 383*
COc1ccc(COn2c(=O)c(C)[n+]([O-])c3ccccc32)cc1OC | 86*
CCN(CC)S(=O)(=O)c1cccc(C(=O)N[C@H](C(=O)OCC(=O)NC(=O)NC)C(C)C)c1 | -3
Cc1ccccc1C(=O)Nc1ccnc(-c2ccncc2)n1 | 0
CC1Nc2ccccc2C(=O)N1NC(=O)c1ccc(Br)cc1 (stereo not given) | 0
CCc1noc(C)c1C(=O)Nc1nc(-c2ccc(Cl)cc2Cl)cs1 | -7
CC(C)C(=O)NC(NC(=O)C(C)C)c1ccc([N+](=O)[O-])cc1 | 0
CCC1CCCCN1C(=O)CSc1nnc(CNC(=O)c2cc(OC)c(OC)c(OC)c2)o1 (stereo not given) | 4
CCc1ccccc1NC(=S)N(CCN(C)C)Cc1cccs1 | 7
C=CCn1c(SCC(=O)Nc2cc(C)on2)nc2sc(CC)cc2c1=O | -9
COc1ccccc1NS(=O)(=O)c1cc([N+](=O)[O-])ccc1N/N=C/c1c[nH]c2ccccc12 | 264*
O=C(c1ccc(-c2ccc([N+](=O)[O-])cc2)o1)N1CCCCC1 | -7
Cc1nn(C)c(C(=O)NCc2ccc(Cl)cc2)c1Cl | -10
CCN(CC)C(=S)SCC(=O)c1ccc(Br)cc1 | 381*
COC(=O)c1ccc(C(=O)OC)c(NC(=O)COC(=O)C2CC2C)c1 (stereo not given) | 10
FC(F)(F)c1cccc(-c2nnc(-c3ccccc3)c(N3CCOCC3)n2)c1 | 233*
COc1ccc(/C=N/NC(=O)CN2CCSCC2)cc1C | 3
COCCNC(=O)CCCC(=O)NCCOC | 3
Cc1ccc(-c2nc3ccccc3c(=O)n2NC(=O)c2cccs2)cc1 | 3
CCN(c1ccccc1)S(=O)(=O)c1ccc(C(=O)NCCCn2ccnc2)cc1 | 9
Cn1c(=O)oc2cc(S(=O)(=O)Nc3cccc4c3CCCC4)ccc21 | -3
CCOC(=O)C1CCCN(c2cc(=O)n(C3CCCCC3)c(=O)[nH]2)C1 (stereo not given) | 124*
COc1cc(S(=O)(=O)Nc2ccc(C)cc2)ccc1N=Cc1c(C)[nH]n(-c2ccccc2)c1=O | -72
CCOC(=O)c1cnc2c(C)c(-c3ccccc3)[nH]n2c1=O | 0
Cc1cccc(N(NC(=O)C(C)(C)O)C(=O)c2ccccc2)c1 | 0
SMILES | Insulin prom act
O=c1cc(NS(=O)(=O)c2ccccc2)nc(SCc2ccc(Cl)cc2)[nH]1 | -8
O=C(Nc1nc2c(s1)CCc1ccccc1-2)c1ccco1 | 0
Cc1ccc(-n2c(SCC(=O)Nc3cccc(S(N)(=O)=O)c3)nc3ccccc32)cc1 | -6
COc1cc(CN2C(=S)NC(C)(C)CC2(C)O)cc(OC)c1 (stereo not given) | 8
CC(C)[C@H](NC(=O)c1ccc(C(C)(C)C)cc1)C(=O)Nc1nnc(C2CC2)s1 | -5
Cc1cc(Cl)cc(Cl)c1OCCOc1cccc2cccnc12 | 84*
CCCc1cc(=O)[nH]c(Nc2ccc(OC)c(Cl)c2)n1 | 7
Cc1nc2ccc(S(=O)(=O)NCC(=O)N3CCCC(C)C3)cc2s1 (stereo not given) | -73
COc1ccc(C(=O)Nc2ccc3c4c(cccc24)CC3)cc1 | -100
COc1ccc(Br)cc1CNC(=O)C1CCN(S(=O)(=O)N2CCCCC2)CC1 | 169*
COc1cc(/C=C2\S/C(=N/S(=O)(=O)c3ccc(C)cc3)NC2=O)c([N+](=O)[O-])cc1OC | 453*
O=C1C2CC(O)CN2C(=O)N1c1ccccc1 (stereo not given) | 0
O=Cc1ccc(-c2cc(Cl)ccc2Cl)[nH]1 | 147
CCN1CCS/C1=C/C=C/C1=[N+](CC)CCS1 | 233*
O=C1c2cccc3cccc(c23)C(=O)N1CC1CCN(S(=O)(=O)c2ccc(F)cc2)CC1 | 0
CCCCN1C(=O)/C(=C/C=C2/CC(C)(C)CN2C)SC1=S | 270*
COC(=O)c1[nH]c2ccccc2c1NC(=O)CN1CCN(C(=O)c2ccco2)CC1 | -91
CCN(CC)S(=O)(=O)c1ccc(NC2c3ncccc3C(=O)N2Cc2ccccc2)cc1 (stereo not given) | 7
O=C(NCc1ccccn1)C(=O)NN=C1CCCCCCC1 | 8
O=C(Nc1ccccc1)OCc1cncs1 | 6
Nn1c(SCC(=O)Nc2ccc3c(c2)OCO3)nnc1-c1ccccc1 | -6
Cc1cc2ncn(-c3ncnc4sc5c(c34)CCC(C)C5)c2cc1C (stereo not given) | 10
Cc1cccc(-c2nc(CN3CCCC(C(=O)NC4CCCCCC4)C3)c(C)o2)c1 (stereo not given) | 171*
O=C(O)CCC(=O)Nc1ccc(Br)c(Cl)c1 | -2
CC[n+]1c(C=C2C=C(C)OC(C)=C2)sc2ccccc21 | 809*
COc1cccc(-c2nnc(SCC(=O)NCc3ccc4c(c3)OCO4)n2Cc2ccco2)c1 | -4
CN1CCN(S(=O)C23CC4CC(CC(C4)C2)C3)CC1 (stereo not given) | 488*
O=C(CN(C1CCCCC1)C1CCCCC1)N1CCc2ccccc2C1 | -8
O=C(COC(=O)CCNS(=O)(=O)c1ccc2c(c1)OCCO2)NC1CCCc2ccccc21 (stereo not given) | 9

Screening results from PubChem.
